In ChEMBL document CHEMBL1155909, “Discovery and stereoselective synthesis of the novel isochroman neurokinin-1 receptor antagonist 'CJ-17,493'” (Bioorg Med Chem, 2008):
Each block holds one molecule with its values, some of them ahead of it.

Assays:
Cytochrome P450 2D6 [1] = target: T1, Cytochrome P450 2D6 (Homo sapiens, UniProt P10635); assay: Binding affinity to human CYP2D6 using bufuralol as substrate; assay type: ADME
Liver microsomes = assay: Metabolic stability in human liver microsome assessed as ratio of half life between CYP2D6-deficient microsome and CYP2D6-deficient microsome with addition of exogenous CYP2D6; assay type: ADME
Outline: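 Half-lives were measured in CYP2D6-deficient human liver microsomes with and without added exogenous CYP2D6. The value is the ratio of the half-life without CYP2D6 to the half-life with it.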

Gerbillinae [2] = assay: Inhibition of [Sar9, Met(O2)11]SP-induced foot tapping in sc dosed gerbil
Substance-P receptor = Substance-P receptor (Homo sapiens, UniProt P25103); assay: Displacement of [3H]SP from NK1 receptor in human IM9 cells
Mustela putorius furo [3] = assay: Antiemetic activity against cisplatin-induced emesis in sc dosed ferrets; assay type: functional, organism-based
Outline: (§1)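 Ferrets were given the test compound sc 30 min before cisplatin (10 mg/kg, ip). Retching and vomiting/gagging episodes were counted against vehicle control. Groups were n = 4–5, data are mean ± SEM, and Student's t-test was used. Results are given as ED90 (mg/kg, sc) or as % inhibition at the stated dose.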

CYP2D6 = CYP2D6 (Homo sapiens, UniProt P10635); assay: (§2) Inhibition of human CYP2D6 at 5 uM; assay type: ADME
Gerbillinae [4] = assay: Inhibition of [Sar9, Met(O2)11]SP-induced foot tapping in gerbil at 0.1 mg/kg, sc relative to CP-122721; details: for inhibition in vivo at 0.1 mg/kg / inhibition (INH): route subcutaneous, dose 0.1 mg/kg
Gerbillinae [5] = assay: Inhibition of [Sar9, Met(O2)11]SP-induced foot tapping in gerbil at 1 mg/kg, sc relative to CP-122721
Mustela putorius furo [6] = assay: Antiemetic activity against cisplatin-induced emesis in ferrets at 0.1 mg/kg, sc; assay type: functional; details: route subcutaneous; outline: as §1
Mustela putorius furo [7] = assay: Antiemetic activity against cisplatin-induced emesis in ferrets at 1 mg/kg, sc; assay type: functional; details: route subcutaneous; outline: as §1
Cytochrome P450 2D6 [8] = target: T1, Cytochrome P450 2D6; assay: as §2; assay type: ADME; details: 5 µM
Mustela putorius furo [9] = assay: Antiemetic activity against cisplatin-induced emesis in ferrets at 0.3 mg/kg, sc; assay type: functional; details: route subcutaneous; outline: as §1
[10] = substrate: COc1cc2c(cc1CN[C@H]1CCCN[C@H]1c1ccccc1)[C@](C)(C(F)(F)F)OCC2; assay: Activity of CYP2D6 for hydroxylation in human liver microsomes; assay type: ADME, Microsome
[11] = substrate: COc1cc2c(cc1CN[C@H]1CCCN[C@H]1c1ccccc1)[C@](C)(C(F)(F)F)OCC2; assay: Activity of CYP2D6 for N-dealkylation in human liver microsomes; assay type: ADME, Microsome
[12] = Mustela putorius, sc, read-out: ED90
[13] = dose 1 mg/kg, route subcutaneous

Sequence of Substance-P receptor (P25103 whole entry): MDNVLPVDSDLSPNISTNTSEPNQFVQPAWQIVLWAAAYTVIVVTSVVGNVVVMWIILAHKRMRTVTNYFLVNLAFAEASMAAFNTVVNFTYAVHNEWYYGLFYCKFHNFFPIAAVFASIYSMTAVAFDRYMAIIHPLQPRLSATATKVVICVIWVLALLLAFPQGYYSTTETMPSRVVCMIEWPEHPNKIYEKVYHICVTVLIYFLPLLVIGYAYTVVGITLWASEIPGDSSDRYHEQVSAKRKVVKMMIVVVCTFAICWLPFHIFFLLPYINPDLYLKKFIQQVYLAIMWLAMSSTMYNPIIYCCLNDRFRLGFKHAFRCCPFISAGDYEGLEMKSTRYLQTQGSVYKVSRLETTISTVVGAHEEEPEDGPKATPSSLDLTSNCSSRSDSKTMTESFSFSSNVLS

Molecule: COc1ccc(C(C)C(F)(F)F)cc1CN[C@H]1CCCN[C@H]1c1ccccc1 (mixture of isomers)
Ki (Cytochrome P450 2D6 [1]): 840 nM
Ratio (Liver microsomes): 2.2
ED50 (Gerbillinae [2]): 0.82 mg/kg
IC50 (Substance-P receptor): 0.4 nM
ED90 (Mustela putorius furo [3]): 0.3 mg/kg
ED100 (Mustela putorius furo [3]): >=1 mg kg-1
inhibition at 5 µM (CYP2D6): 65.9%

Molecule: COc1ccc(C(C)(OC)C(F)(F)F)cc1CN[C@H]1CCCN[C@H]1c1ccccc1 (mixture of isomers)
ED50 (Gerbillinae [2]): 0.11 mg/kg
inhibition in vivo at 0.1 mg/kg (Gerbillinae [4]; Gerbillinae, sc): 63%
inhibition in vivo at 1 mg/kg (Gerbillinae [5]; Gerbillinae, sc, dose 1 mg/kg, route subcutaneous): 55%
inhibition in vivo at 0.1 mg/kg (Mustela putorius furo [6]): 15%
inhibition at 5 µM (CYP2D6): 62.6%

Molecule: COc1cc2c(cc1CN[C@H]1CCCN[C@H]1c1ccccc1)C(C(F)(F)F)CC2 (mixture of isomers; 10)
ED50 (Gerbillinae [2]): 0.11 mg/kg
inhibition in vivo at 1 mg/kg (Mustela putorius furo [7]): 100%
IC50 (Substance-P receptor): 0.9 nM
ED100 (Mustela putorius furo [3]): 1 mg/kg
ED90 (Mustela putorius furo [3]; [12]): 0.12 mg/kg
inhibition (INH) (Cytochrome P450 2D6 [8]): 74.2%

Molecule: COc1cc2c(cc1CN[C@H]1CCCN[C@H]1c1ccccc1)C(C(F)(F)F)CC2 (mixture of isomers; 11)
Ki (Cytochrome P450 2D6 [1]): 520 nM
Ratio (Liver microsomes): 10.6
% inhibition at 0.1 mg/kg (Gerbillinae [4]; Gerbillinae, sc): 79%
IC50 (Substance-P receptor): 0.4 nM
% inhibition at 1 mg/kg (Gerbillinae [5]; Gerbillinae, sc): 88%
inhibition at 5 µM (CYP2D6): 75.9%

Molecule: COc1cc2c(cc1CN[C@H]1CCCN[C@H]1c1ccccc1)C(C(F)(F)F)CCC2 (mixture of isomers; 17)
Ratio (Liver microsomes): 7.35
inhibition in vivo at 0.1 mg/kg (Gerbillinae [4]; Gerbillinae, sc): 55%
IC50 (Substance-P receptor): 0.5 nM
inhibition (INH) (Gerbillinae [5]; [13]): 77%
ED100 (Mustela putorius furo [3]): 1 mg/kg
ED90 (Mustela putorius furo [3]; [12]): 0.17 mg/kg
inhibition (INH) (Cytochrome P450 2D6 [8]): 76.5%

Molecule: COc1cc2c(cc1CN[C@H]1CCCN[C@H]1c1ccccc1)C(C)(C(F)(F)F)CCC2 (mixture of isomers; 22)
inhibition (INH) (Gerbillinae [4]): 26%
IC50 (Substance-P receptor): 0.34 nM
inhibition (INH) (Gerbillinae [5]; [13]): 87%
inhibition (INH) (Cytochrome P450 2D6 [8]): 90%

Molecule: COc1ccc(C(C)C)cc1CN[C@H]1C2CCN(CC2)[C@H]1C(c1ccccc1)c1ccccc1 [EZLOPITANT]
Ki (Cytochrome P450 2D6 [1]): 420 nM
Ratio (Liver microsomes): 1.8
ED90 (Mustela putorius furo [3]; [12]): 2.1 mg/kg
inhibition at 5 µM (CYP2D6): 64.1%

B1: Cytochrome P450 2D6 (Homo sapiens) (protein)
chain: MGLEALVPLAVIVAIFLLLVDLMHRRQRWAARYPPGPLPLPGLGNLLHVDFQNTPYCFDQLRRRFGDVFSLQLAWTPVVVLNGLAAVREALVTHGEDTADRPPVPITQILGFGPRSQGVFLARYGPAWREQRRFSVSTLRNLGLGKKSLEQWVTEEAACLCAAFANHSGRPFRPNGLLDKAVSNVIASLTCGRRFEYDDPRFLRLLDLAQEGLKEESGFLREVLNAVPVLLHIPALAGKVLRFQKAFLTQLDELLTEHRMTWDPAQPPRDLTEAFLAEMEKAKGNPESSFNDENLRIVVADLFSAGMVTTSTTLAWGLLLMILHPDVQRRVQQEIDDVIGQVRRPEMGDQAHMPYTTAVIHEVQRFGDIVPLGVTHMTSRDIEVQGFRIPKGTTLITNLSSVLKDEAVWEKPFRFHPEHFLDAQGHFVKPEAFLPFSAGRRACLGEPLARMELFLFFTSLLQHFSFSVPTGQPRPSHHGVFAFLVSPSPYELCAVPR
Km [10]: 16.6 µM
Km [11]: 2.3 µM

Second part, led by results:

IC50 (Substance-P receptor): < 0.1 nM
inhibition (INH) (Cytochrome P450 2D6 [8]): 41.8%
Molecule: COc1cc2c(cc1CN[C@H]1CCCN[C@H]1c1ccccc1)C(C)(C(F)(F)F)OC2 (mixture of isomers; 14)
inhibition (INH) (Gerbillinae [4]): 15%
inhibition (INH) (Gerbillinae [5]; [13]): 69%

Ki (Cytochrome P450 2D6 [1]): 660 nM
Ratio (Liver microsomes): 2.1
IC50 (Substance-P receptor): < 0.1 nM
inhibition (INH) (Cytochrome P450 2D6 [8]): 73%
Molecule: COc1cc2c(cc1CN[C@H]1CCCN[C@H]1c1ccccc1)C(C)(C(F)(F)F)OC2 (mixture of isomers; 15)
inhibition (INH) (Gerbillinae [5]; [13]): 77%
ED100 (Mustela putorius furo [3]): 0.3 mg/kg
ED90 (Mustela putorius furo [3]; [12]): 0.05 mg/kg

IC50 (Substance-P receptor): 0.16 nM
inhibition (INH) (Cytochrome P450 2D6 [8]): 81%
Molecule: COc1cc2c(cc1CN[C@H]1CCCN[C@H]1c1ccccc1)C(C)(C(F)(F)F)OC2 (mixture of isomers; 16)
inhibition in vivo at 0.3 mg/kg (Mustela putorius furo [9]): 99%
inhibition (INH) (Gerbillinae [4]): 87%
inhibition (INH) (Gerbillinae [5]; [13]): 94%

IC50 (Substance-P receptor): < 0.1 nM
inhibition at 5 µM (CYP2D6): 85.4%
Molecule: COc1cc2c(cc1CN[C@H]1CCCN[C@H]1c1ccccc1)C(C(F)(F)F)CCC2 (mixture of isomers; 18)

Ratio (Liver microsomes): 1.58
IC50 (Substance-P receptor): 0.21 nM
Molecule: COc1cc2c(cc1CN[C@H]1CCCN[C@H]1c1ccccc1)C(C)(C(F)(F)F)CCC2 (mixture of isomers; 19)
inhibition (INH) (Gerbillinae [4]): 21%
inhibition (INH) (Gerbillinae [5]; [13]): 85%

IC50 (Substance-P receptor): < 0.1 nM
inhibition (INH) (Cytochrome P450 2D6 [8]): 42%
Molecule: COc1cc2c(cc1CN[C@H]1CCCN[C@H]1c1ccccc1)C(C)(C(F)(F)F)CCC2 (mixture of isomers; 20)
inhibition (INH) (Gerbillinae [4]): 0%
inhibition (INH) (Gerbillinae [5]; [13]): 65%

Ki (Cytochrome P450 2D6 [1]): 120 nM
Ratio (Liver microsomes): 1.8
IC50 (Substance-P receptor): < 0.1 nM
Molecule: COc1cc2c(cc1CN[C@H]1CCCN[C@H]1c1ccccc1)C(C)(C(F)(F)F)CCC2 (mixture of isomers; 21)
inhibition (INH) (Gerbillinae [4]): 86%
inhibition (INH) (Gerbillinae [5]; [13]): 91%
inhibition in vivo at 0.1 mg/kg (Mustela putorius furo [6]): 97%
